From ChEMBL document CHEMBL6134787, “Fexinidazole optimization: enhancing anti-leishmanial profile, metabolic stability and hERG safety” (RSC Med Chem, 2024)

Legend:
Leishmania braziliensis [1] = assay: Antileishmanial activity against wild type Leishmania braziliensis UA847 amastigotes infected in mouse peritoneal macrophage assessed as inhibition of parasite growth incubated for 72 hrs by giemsa staining based analysis; type: functional, organism-based
Procedure, shortened: (§1)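 Mouse peritoneal macrophages (1 × 10^5/well on coverslips, DMEM + 10% heat-inactivated FBS, penicillin/streptomycin) adhered overnight at 37 °C, 5% CO2. They were infected overnight with late-log promastigotes at a 20:1 parasite:macrophage ratio. Cells were then treated with compound for 72 h at 37 °C and Giemsa-stained. Amastigotes per 100 macrophages were counted to derive IC50; mean ± SD of 3–4 independent experiments.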

[2] = Cytotoxicity against mouse L929 cells assessed as inhibition of cell growth incubated for 72 hrs by MTS assay; type: toxicity, cell-based
Procedure, shortened: (§2)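 Cells in DMEM + 10% heat-inactivated FBS with penicillin/streptomycin at 37 °C, 5% CO2. They were seeded at 1 × 10^4/well and incubated with a concentration series for 72 h at 37 °C. Viability was read by MTS/PMS assay at 490 nm and IC50 derived.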

[3] = target: Voltage-gated inwardly rectifying potassium channel KCNH2 (Homo sapiens, UniProt Q12809); assay: Inhibition of human ERG stably overexpressed in HEK293 cells incubated for 30 mins by FLIPR assay; type: toxicity, cell-based; settings: for IC25: human, hek293, 0.5 h, time 30 min
Voltage-gated inwardly rectifying potassium channel KCNH2, sequence (Q12809 whole entry): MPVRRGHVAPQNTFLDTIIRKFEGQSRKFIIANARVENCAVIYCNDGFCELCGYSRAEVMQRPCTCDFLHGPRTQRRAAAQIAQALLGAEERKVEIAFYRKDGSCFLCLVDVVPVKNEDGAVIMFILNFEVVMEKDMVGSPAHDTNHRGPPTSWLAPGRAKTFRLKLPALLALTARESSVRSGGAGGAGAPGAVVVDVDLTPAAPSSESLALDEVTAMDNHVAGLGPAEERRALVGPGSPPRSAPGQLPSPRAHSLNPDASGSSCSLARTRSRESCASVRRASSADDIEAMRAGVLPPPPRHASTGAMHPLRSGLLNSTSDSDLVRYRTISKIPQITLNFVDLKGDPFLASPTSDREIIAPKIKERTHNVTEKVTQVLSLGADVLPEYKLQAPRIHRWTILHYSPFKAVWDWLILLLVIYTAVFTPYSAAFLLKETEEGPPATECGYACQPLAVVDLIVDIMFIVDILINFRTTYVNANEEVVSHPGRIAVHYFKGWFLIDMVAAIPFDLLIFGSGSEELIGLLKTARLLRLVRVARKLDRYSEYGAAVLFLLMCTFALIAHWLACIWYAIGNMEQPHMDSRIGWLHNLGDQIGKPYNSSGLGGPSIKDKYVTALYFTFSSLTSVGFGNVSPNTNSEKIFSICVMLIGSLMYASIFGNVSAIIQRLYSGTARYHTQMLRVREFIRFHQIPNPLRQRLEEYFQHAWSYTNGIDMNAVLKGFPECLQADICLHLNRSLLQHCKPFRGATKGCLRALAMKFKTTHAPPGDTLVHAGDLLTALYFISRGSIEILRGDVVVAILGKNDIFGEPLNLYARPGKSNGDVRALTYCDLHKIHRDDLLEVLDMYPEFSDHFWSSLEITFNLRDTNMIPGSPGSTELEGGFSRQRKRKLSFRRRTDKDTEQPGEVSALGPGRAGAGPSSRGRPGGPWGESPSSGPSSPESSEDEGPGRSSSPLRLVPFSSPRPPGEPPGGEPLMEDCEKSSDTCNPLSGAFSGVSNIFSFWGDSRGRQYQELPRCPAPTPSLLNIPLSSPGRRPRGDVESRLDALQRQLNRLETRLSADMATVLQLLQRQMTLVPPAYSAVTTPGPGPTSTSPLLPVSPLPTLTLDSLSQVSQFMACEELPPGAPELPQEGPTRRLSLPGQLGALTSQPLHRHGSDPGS

[4] = Metabolic stability in rat liver microsome assessed as compound remaining at 20 uM measured after 32 mins in presence of NADP and GSH by HPLC analysis; type: ADME; settings: liver microsomes, read-out: Stability
Procedure, shortened: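 Rat liver microsomes (final 2 mg/mL) in 50 mM phosphate pH 7.4 with 0.3 mM NADP+, 5.3 mM glucose-6-phosphate, G6PDH, 10 mM MgCl2 and 5 mM EDTA. 20 μM compound added at 37 °C. Aliquots at 0, 16 and 32 min were quenched in ice-cold acetonitrile and centrifuged. HPLC peak area at 254/280 nm was expressed relative to 0 min.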

Leishmania donovani [5] = assay: Antileishmanial activity against miltefosine resistant Leishmania donovani HU3MILR40 promastigotes […] assessed as inhibition of parasite growth incubated for 72 hrs by automatic microtiter plate reader analysis; type: functional, organism-based
Procedure, shortened: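 Promastigote (free parasite) assay: Schneider's Drosophila medium with 4 mM glutamine, 25 μg mL−1 gentamicin, 10% heat-inactivated FBS, pH 6.9, 27 °C. 1.5 × 10^5 promastigotes per well exposed to a concentration series for 72 h at 27 °C.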

Leishmania donovani [6] = assay: Antileishmanial activity against wild type Leishmania donovani HU3 amastigotes infected in mouse peritoneal macrophage assessed as inhibition of parasite growth incubated for 72 hrs by giemsa staining based analysis; type: functional, organism-based
Procedure, shortened: (§3)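 Mouse peritoneal macrophages in DMEM + 10% heat-inactivated FBS, penicillin/streptomycin; 1 × 10^5 cells per well on coverslips, adhered overnight at 37 °C, 5% CO2, non-adherent cells washed off. Infected overnight with late-log promastigotes at parasite:macrophage 40:1. Compound exposure 72 h at 37 °C; Giemsa stain, amastigotes per 100 macrophages counted, IC50 derived; means ± SD of 3–4 independent experiments.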

Leishmania donovani [7] = assay: Antileishmanial activity against wild type Leishmania donovani HU3 promastigotes […] assessed as inhibition of parasite growth incubated for 72 hrs by automatic microtiter plate reader analysis; type: functional, organism-based
[8] = Metabolic stability in rat liver microsome assessed as drug metabolism measured up to 32 mins in absence of inhibitor by HPLC analysis relative to control; settings: liver microsomes, without inhibitor
Leishmania amazonensis [9] = assay: Antileishmanial activity against wild type Leishmania amazonensis LV78 promastigotes […] assessed as inhibition of parasite growth incubated for 72 hrs by automatic microtiter plate reader analysis; type: functional, organism-based
Procedure, shortened: (§4)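 Promastigotes were grown in Schneider's medium (4 mM glutamine, gentamicin, 10% heat-inactivated FBS, pH 6.9, 27 °C). Cells were seeded at 1.5 × 10^5/well and exposed to a concentration series for 72 h at 27 °C.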

Leishmania donovani [10] = assay: Antileishmanial activity against miltefosine resistant Leishmania donovani HU3MILR40 amastigotes infected in mouse peritoneal macrophage assessed as inhibition of parasite growth incubated for 72 hrs by giemsa staining based analysis; type: functional, organism-based; procedure, shortened: as §3
[11] = Metabolic stability in rat liver microsome assessed as parent compound remaining at 50 degreeC measured after 16 mins after heat treatment by HPLC analysis; settings: liver microsomes, heat-treated
[12] = Metabolic stability in rat liver S9 fraction assessed as compound remaining at 20 uM measured after 32 mins in presence of NADP and GSH by HPLC analysis; type: ADME, subcellular; settings: read-out: Stability
Procedure, shortened: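 Rat liver S9 (final 4 mg/mL) in 50 mM phosphate pH 7.4 with NADPH-regenerating system (0.3 mM NADP+, 5.3 mM glucose-6-phosphate, G6PDH), 10 mM MgCl2 and 5 mM EDTA. Pre-warmed 10 min at 37 °C, then 20 μM compound and 5.5 μM GSH added. Samples taken at 0, 16 and 32 min were quenched in ice-cold acetonitrile. HPLC (254/280 nm) peak area was expressed relative to 0 min.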

Leishmania major = assay: Antileishmanial activity against wild type Leishmania major FV1 promastigotes […] assessed as inhibition of parasite growth incubated for 72 hrs by automatic microtiter plate reader analysis; type: functional, organism-based; procedure, shortened: as §4
[13] = Cytotoxicity against mouse peritoneal macrophage assessed as inhibition of cell growth incubated for 72 hrs by giemsa staining based analysis; type: toxicity; settings: peritoneal macrophages
Leishmania amazonensis [14] = assay: Antileishmanial activity against wild type Leishmania amazonensis LV78 amastigotes infected in mouse peritoneal macrophage assessed as inhibition of parasite growth incubated for 72 hrs by giemsa staining based analysis; type: functional, organism-based; procedure, shortened: as §1
RAW264.7 = assay: Cytotoxicity against mouse RAW264.7 cells assessed as inhibition of cell growth incubated for 72 hrs by MTS assay; type: functional, cell-based; settings: RAW264.7, 72 h; procedure, shortened: as §2
[15] = Hepatotoxicity against mouse TAMH cells assessed as cell viability at 7.8 to 125 uM incubated for 24 to 48 hrs by MTT assay; type: toxicity, cell-based; settings: dose lower 7.8 µM, time lower 24 hrs, dose upper 125 µM, time upper 48 hrs, read-out: Activity
Procedure, shortened: (§5)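 TAMH mouse liver cells in FCS-free DMEM/F12 with 5% PANEXIN NTA, 10 mM nicotinamide and gentamicin. Seeded at 20 000/well and attached 24 h at 37 °C, 5% CO2. DMSO-diluted compounds were applied for 24 or 48 h. MTT was added for 4 h, formazan dissolved in DMSO and A570 read. Viability was background-corrected and expressed relative to DMSO controls; mean ± SD, ≥3 experiments.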

Leishmania braziliensis [16] = assay: Antileishmanial activity against wild type Leishmania braziliensis UA847 promastigotes […] assessed as inhibition of parasite growth incubated for 72 hrs by automatic microtiter plate reader analysis; type: functional, organism-based; procedure, shortened: as §4
[17] = Hepatotoxicity against mouse TAMH cells assessed as cell viability at 62.5 uM incubated for 48 hrs by MTT assay; type: toxicity, cell-based; settings: read-out: Activity; procedure, shortened: as §5
[18] = Metabolic stability in rat liver microsome assessed as parent compound remaining at 50 degreeC measured after 32 mins after heat treatment by HPLC; settings: liver microsomes, heat-treated
[19] = Hepatotoxicity against human HepG2 cells assessed as cell viability at 62.5 uM incubated for 48 hrs by MTT assay; type: toxicity, cell-based; settings: read-out: Activity
Procedure, shortened: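 HEP-G2 cells in RPMI 1640 + 10% heat-inactivated FBS, penicillin/streptomycin. Seeded at 15 000/well and attached 24 h at 37 °C, 5% CO2. Compounds were serially diluted in DMSO, with 24 or 48 h exposure. MTT (2.5 mg/mL solution) was added for 4 h, formazan dissolved in DMSO and A570 read. Viability was background-corrected against DMSO-treated cell controls; mean ± SD, ≥3 experiments.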

hERG (KCNH2) [20] = target: T1, hERG (KCNH2) (Homo sapiens, UniProt Q12809); assay: Inhibition of human ERG stably overexpressed in HEK293 cells assessed as remaining activity at 6 uM incubated for 30 mins by FLIPR assay; type: toxicity, cell-based; settings: HEK293 cells stably overexpressing hERG, read-out: Activity
T1 sequence (Q12809 whole entry): as above
Procedure, shortened: (§6)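 HEK-293 cells stably expressing hERG, seeded at 60 000/well and grown 24 h. Compounds were added in DMSO (final 0.5%) and incubated 30 min in the dark. After 20 s baseline, Tl+ stimulus (3 mM) was added and fluorescence (ex 485/em 535 nm) recorded for 2.5 min.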

hERG (KCNH2) [21] = target: T1, hERG (KCNH2); assay: Inhibition of human ERG stably overexpressed in HEK293 cells assessed as remaining activity at 25 uM incubated for 30 mins by FLIPR assay; type: toxicity, cell-based; settings: HEK293 cells stably overexpressing hERG, read-out: Activity; procedure, shortened: as §6

SMILES | IC50 (Leishmania braziliensis [1]) [µM] | IC50 at 72 h [2] [µM] | IC25 [3] [µM] | remaining at 32 min, 20 µM [4] [%] | IC50 (Leishmania donovani [5]) [µM] | IC50 (Leishmania donovani [6]) [µM] | IC50 (Leishmania donovani [7]) [µM] | metabolised at 32 min [8] [%] | IC50 (Leishmania amazonensis [9]) [µM] | IC50 (Leishmania donovani [10]) [µM] | remaining at 32 min, 20 µM [12] [%] | IC50 (Leishmania major) [µM] | IC50 at 72 h [13] [µM] | IC50 (Leishmania amazonensis [14]) [µM] | IC50 (RAW264.7) [µM] | IC50 (Leishmania braziliensis [16]) [µM] | other results
CCc1ccc(OCc2ncc([N+](=O)[O-])n2C)cc1 | > 10 | 71.8 | 14.9 | 0 | 5.3 | > 10 | 5 | 100 | 4.5 | > 10 | 96.4 | 1.4 | > 100 | > 10 | > 68.5 | 3.9 | remaining at 16 min [11]: 16%; viability at up to 125 µM [15]: > 50%
CSc1ccc(OCc2ncc([N+](=O)[O-])n2C)cc1 [FEXINIDAZOLE] | > 10 | > 100 | 8.6 | 0 | 5.5 | > 10 | 3.3 | 100 | 7 | > 10 | 73.4 | 1.9 | > 82 | > 10 | > 100 | 3.9 | IC50 [3]: ~10.7 µM; viability at 48 h, 62.5 µM [17]: 90%; remaining at 32 min [18]: 11%; viability at 48 h, 62.5 µM [19]: 95%; activity at 0.5 h, 6 µM (hERG (KCNH2) [20]): 78%; activity at 0.5 h, 25 µM (hERG (KCNH2) [21]): 34%
